Reference: ChEMBL document CHEMBL1156386, “New cytotoxic butanolides from Litsea acutivena” (2001)
≈ marks a conversion by molar mass, not a printed value.

Tests used:
Assay type in all cases: functional
P388 = assay: Cytotoxicity against mouse P388 cells after 3 days by MTT assay; details: P388, 72 h, read-out: ED50 (the source's name)
Summary of the method: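 P-388 cells in Fisher's medium with 10% heat-inactivated FCS at 37 °C, 5% CO2. Cultures set up at 1500 cells/well in 200 µL. Compounds added at eight concentrations in triplicate. After 3 days, cells counted by MTT: formazan dissolved in DMSO, absorbance at 540 nm. ED50 = concentration giving 50% absorbance reduction versus untreated cells.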

HT-29 = assay: Cytotoxicity against human HT-29 cells after 6 days by MTT assay; details: HT-29, 144 h, read-out: ED50 (the source's name)
Summary of the method: (§1)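 A549 grown in EMEM with Earle's salts, 0.1 mM nonessential amino acids and 10% heat-inactivated FCS; HT-29 in RPMI 1640 with 10% heat-inactivated FCS; 37 °C, 5% CO2. Seeded 1000 cells/well. Eight concentrations spanning a 128-fold range, triplicate. After 6 days, MTT (1 mg/mL) added for 5 h, formazan dissolved in DMSO, A540. ED50 = 50% absorbance reduction versus untreated cells.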

A549 = assay: Cytotoxicity against human A549 cells after 6 days by MTT assay; details: A549, 144 h, read-out: ED50 (the source's name); summary of the method: as §1

Compound | EC50 (P388) [µg/mL] | EC50 (HT-29) [µg/mL] | EC50 (A549) [µg/mL]
CCCCCCCCC/C=C1/C(=O)O[C@@](C)(OC)[C@@H]1O [LITSEAKOLIDE F] | 2.04 (≈ 7.17 µM) | 4.39 (≈ 15.4 µM) | 2.01 (≈ 7.07 µM)
C=C1OC(=O)/C(=C\CCCCCCCCCCC)[C@@H]1O [ISOLICOMOLIDE D] | 2.97 (≈ 10.6 µM) | 2.11 (≈ 7.52 µM) | 2.9 (≈ 10.3 µM)
CO[C@H](C(=O)[C@@H](O)[C@@H](C)O)[C@@H]1Cc2cc3cc(O[C@H]4C[C@@H](O[C@@H]5C[C@@H](O)[C@H](O)[C@@H](C)O5)[C@H](O)[C@@H](C)O4)c(C)c(O)c3c(O)c2C(=O)[C@H]1O[C@H]1C[C@@H](O[C@@H]2C[C@@H](O)[C@@H](O[C@@H]3C[C@](C)(O)[C@H](O)[C@@H](C)O3)[C@@H](C)O2)[C@H](O)[C@@H](C)O1 [PLICAMYCIN] | 0.06 (≈ 0.0553 µM) | 0.08 (≈ 0.0737 µM) | 0.07 (≈ 0.0645 µM)
CCCCCCCCC/C=C1\C(=O)O[C@@](C)(OC)[C@@H]1O [LITSEAKOLIDE G] | 0.97 (≈ 3.41 µM) | 2.73 (≈ 9.6 µM) | 1.94 (≈ 6.82 µM)
CCCCCCCCC/C=C1/C(=O)O[C@@](C)(OC)[C@H]1O [LITSEAKOLIDE D] | 1.73 (≈ 6.08 µM) | 2 (≈ 7.03 µM) | 2.85 (≈ 10 µM)
CCCCCCCCC/C=C1\C(=O)O[C@@](C)(OC)[C@H]1O [LITSEAKOLIDE E] | 2.94 (≈ 10.3 µM) | 3.69 (≈ 13 µM) | 4.89 (≈ 17.2 µM)
C=Cc1cc(OC)c2oc(-c3ccc(O)c(OC)c3)cc2c1 [DEHYDROXYMETHYLAILANTHOIDOL] | > 50 | > 50 | > 50
